Experimental data from different studies.
ALK L1196M: ALK tyrosine kinase receptor (ALK, Homo sapiens, UniProt Q9UM73, L1196M)
ALK: ALK tyrosine kinase receptor (ALK, Homo sapiens, UniProt Q9UM73)
ALK C1156Y: ALK tyrosine kinase receptor (ALK, Homo sapiens, UniProt Q9UM73, C1156Y)

SMILES | target | assay | setting | remaining binding [%]
CO[C@@H](C)c1c(Nc2ccc([C@H](N(C)C(=O)C3CCS(=O)(=O)CC3)C(F)(F)F)cc2)cnc2cc(Cl)nn12 | ALK L1196M | cell-free assay, competition with immobilised ligand | 1 µM | 100
Nc1ncc2c(n1)-c1c([nH]c3ccc(C#CC4CC4)cc13)CCCC2 | ALK | binding, competition with immobilised ligand | 1 µM | 95
CN1CCN(c2ccc(Nc3nccc(-c4cccc([N+](=O)[O-])c4)n3)cc2C(F)(F)F)CC1 | ALK C1156Y | binding | 10 µM | 42
COc1ccnn2ncc(-c3ccnc(N(C)C)n3)c12 | ALK | binding | 1 µM | 96
Cc1cnc(Nc2ccc(C(=O)N3CCC(N4CCCC4)CC3)cc2)nc1-c1cc2ccccc2s1 | ALK | binding, competition with immobilised ligand | 1 µM | 42
c1cncc(-c2cccc(Nc3nccc(NC4CCCCC4)n3)c2)c1 | ALK | binding, competition with immobilised ligand | 10 µM | 62
CO[C@H]1CC[C@H](CNc2ccc(S(=O)(=O)NC(=O)c3ccc(N4CCN(CC5=C(c6ccc(Cl)cc6)CC(C)(C)CC5)CC4)cc3Oc3cnc4[nH]ccc4c3)cc2[N+](=O)[O-])CC1 | ALK C1156Y | cell-free assay, competition with immobilised ligand | 1 µM | 100
CNC(=O)[C@@H]1CC[C@@H](n2c(-c3ccc4cnccc4c3)nc3ccc(C(=O)NCc4cccc(C(N)=O)c4)cc32)C1 | ALK | binding, competition with immobilised ligand | 1 µM | 100
C[C@@H]1CN(c2ccc3ncc(-c4ccc5[nH]nc(C6CC6)c5c4)n3n2)C[C@H](C)O1 | ALK | binding, competition with immobilised ligand | 0.5 µM | 80
O=C(NCC1CCOCC1)c1n[nH]cc1NC(=O)c1c(F)cccc1F | ALK L1196M | binding, competition with immobilised ligand | 1 µM | 100
O=C(c1ccc(Nc2ncc(Cl)c(-c3cc4ccccc4s3)n2)cc1)N1CCC(N2CCCC2)CC1 | ALK C1156Y | binding, competition with immobilised ligand | 1 µM | 59
COc1cnc(Nc2cccc(S(N)(=O)=O)c2)nc1N1CCN(c2ccccc2)C(=O)C1 | ALK C1156Y | binding, competition with immobilised ligand | 1 µM | 96
CN1CCN(c2ccc(Nc3nccc(-c4ccccc4)n3)cc2C(F)(F)F)CC1 | ALK L1196M | binding | 10 µM | 100
CN(c1nccc(-c2cnn3ncccc23)n1)C1CC1 | ALK L1196M | binding | 1 µM | 100
C[C@H](c1ccc(F)cc1)N(Cc1cccc(C(=O)O)c1)C(=O)c1cnc2ccccc2c1 | ALK L1196M | cell-free assay, competition with immobilised ligand | 1 µM | 76
C[C@@H]1CCN(c2nccc(-c3cnn4ncccc34)n2)C1 | ALK C1156Y | binding | 1 µM | 91
CCOC(=O)c1cc2cc(-c3cc(C(=O)NCc4ccc(C(=O)O)cc4)nn3C)ccc2[nH]1 | ALK L1196M | cell-free assay, competition with immobilised ligand | 0.1 µM | 98
O=C(Nc1c[nH]nc1C(=O)NC1CCNCC1)c1cc(F)cc(F)c1 | ALK C1156Y | binding, competition with immobilised ligand | 1 µM | 100

SMILES | target | assay | setting | remaining binding [%]
O=C(c1ccc(Nc2nccc(-c3cc4ccccc4s3)n2)cc1)N1CCC(N2CCCC2)CC1 | ALK L1196M | binding, competition with immobilised ligand | 1 µM | 80
COc1ncc2cc3ccccc3nc2c1C#N | ALK | cell-free assay, competition with immobilised ligand | 5 µM | 81
NS(=O)(=O)c1cc(NC(=O)Cc2ccccc2)ccc1Oc1cccc(Cl)c1 | ALK C1156Y | cell-free assay, competition with immobilised ligand | 1 µM | 88
c1cnn2ncc(-c3ccnc(N4CCC45COC5)n3)c2c1 | ALK C1156Y | binding | 1 µM | 73
COc1cnc(Nc2cccc(S(N)(=O)=O)c2)nc1N1CCN(c2ccccc2)CC1 | ALK | binding, competition with immobilised ligand | 1 µM | 78
C[C@@H](c1ccc(-n2cnc3c(N)ncnc32)cc1)N1CCc2nn(C)c(Cc3ccccc3)c2C1=O | ALK | binding, competition with immobilised ligand | 0.1 µM | 76
C=CC(=O)N1CCC(C(=O)NCC(=O)N2CCN(c3nc(-c4cnc(N)nc4C(F)F)nc(N4CCOCC4)n3)CC2)CC1 | ALK C1156Y | binding, competition with immobilised ligand | 1 µM | 91
O=C(NCCCN1CCOCC1)c1ccc(Nc2ncc(Cl)c(-c3ccc(Cl)s3)n2)cc1 | ALK | binding, competition with immobilised ligand | 1 µM | 67
F[C@@H]1CCN(c2nccc(-c3cnn4ncccc34)n2)C1 | ALK C1156Y | binding | 1 µM | 100
O=C(NCCCN1CCOCC1)c1ccc(Nc2nccc(-c3cc4ccccc4s3)n2)cc1 | ALK | binding, competition with immobilised ligand | 1 µM | 100
CN(C)c1nccc(-c2cnn3ncccc23)n1 | ALK C1156Y | binding | 1 µM | 71
O=C(NCc1ncc(C(F)(F)F)cc1Cl)c1ccc2c(c1)C1(CCS(=O)(=O)CC1)[C@H](C1CC1)N2S(=O)(=O)c1ccc(F)cc1 | ALK C1156Y | cell-free assay, competition with immobilised ligand | 1 µM | 82
CC1CCCN1c1nccc(-c2cnn3ncccc23)n1 (stereo not drawn) | ALK L1196M | binding | 1 µM | 85
O=C(c1ccc(Nc2ncc(Cl)c(-c3ccc(Cl)s3)n2)cc1)N1CCC(N2CCCC2)CC1 | ALK C1156Y | binding, competition with immobilised ligand | 1 µM | 38
C[C@@H]1CN(c2cc(-c3nn(C)c4ccc(OC5(C)CC5)cc34)ncn2)C[C@H](C)O1 | ALK C1156Y | cell-free assay, competition with immobilised ligand | 1 µM | 82
Cc1cnn2ncc(-c3ccnc(N(C)C)n3)c2c1 | ALK L1196M | binding | 1 µM | 71
CN([C@@H]1CCc2c(CC(=O)O)c3cc(S(C)(=O)=O)ccc3n2C1)S(=O)(=O)c1ccc(F)cc1 | ALK L1196M | cell-free assay, competition with immobilised ligand | 1 µM | 89
CCN1CCN(Cc2ccc(C(=O)Nc3ccc(C)c(Oc4ccc5c(c4)CC(=O)N5)c3)cc2C(F)(F)F)CC1 | ALK | binding, competition with immobilised ligand | 1 µM | 100
